Measurements of several laboratories.
Each line is one published result; the experiments were not run side by side.
Target: Serine/threonine-protein kinase MARK1 (MARK1, Homo sapiens, UniProt Q9P0L2)

SMILES	observed	method	concentration	remaining binding
O=C(NCCCN1CCOCC1)c1ccc(Nc2nccc(-c3cc4ccccc4s3)n2)cc1	binding	competition with immobilised ligand	1 µM	66%
CCS(=O)(=O)c1cc2cc(C[C@](O)(CC(C)(C)c3ccc(F)cc3C(N)=O)C(F)(F)F)[nH]c2cn1	cell-free assay	competition with immobilised ligand	1 µM	100%
Cc1cnn2ncc(-c3ccnc(N(C)C)n3)c2c1	binding		1 µM	98%
CC(C)(O)c1cncc(-c2nc3ccc(F)cc3n2C2CC2)c1	cell-free assay	competition with immobilised ligand	1 µM	100%
CN(C)c1ncc(F)c(-c2cnn3ncccc23)n1	binding		1 µM	100%
Cn1cc(Cl)c2c(Oc3c(F)cc(Nc4cc(Cl)nc(N)n4)cc3F)ccnc21	cell-free assay	competition with immobilised ligand	0.1 µM	100%
O=C(c1ccc(Nc2ncc(Cl)c(-c3ccc(Cl)s3)n2)cc1)N1CCC(N2CCCC2)CC1	binding	competition with immobilised ligand	1 µM	24%
CNCc1ccccc1-c1csc([C@H](C)Nc2nc(C)nc3cc(OC)c(OC)cc23)c1	cell-free assay	competition with immobilised ligand	1 µM	100%
c1cnn2ncc(-c3ccnc(N4CCC45COC5)n3)c2c1	binding		1 µM	91%
C[C@@H](c1ccc(-n2cnc3c(N)ncnc32)cc1)N1CCc2nn(C)c(Cc3ccccc3)c2C1=O	binding	competition with immobilised ligand	0.1 µM	88%
N[C@H]1CCN(c2nccc(-c3cnn4ncccc34)n2)C1	binding		1 µM	100%
Cc1cnc(Nc2ccc(C(=O)N3CCC(N4CCCC4)CC3)cc2)nc1-c1cc2ccccc2s1	binding	competition with immobilised ligand	1 µM	22%
c1cncc(-c2cccc(Nc3nccc(NC4CCCCC4)n3)c2)c1	binding	competition with immobilised ligand	10 µM	90%
COc1cnc(Nc2cccc(S(N)(=O)=O)c2)nc1N1CCN(c2ccccc2)C(=O)C1	binding	competition with immobilised ligand	1 µM	95%
CCN1CCN(Cc2ccc(C(=O)Nc3ccc(C)c(Oc4ccc5c(c4)CC(=O)N5)c3)cc2C(F)(F)F)CC1	binding	competition with immobilised ligand	1 µM	100%
CN(C)c1nccc(-c2cnc3ncccn23)n1	binding		1 µM	80%
O=C(Nc1c[nH]nc1C(=O)NC1CCNCC1)c1cc(F)cc(F)c1	binding	competition with immobilised ligand	1 µM	100%
C[C@H]1CCN(c2nccc(-c3cnn4ncccc34)n2)C1	binding		1 µM	92%
COc1ccc2cc(OCC3(C(=O)O)CN(C(=O)c4ccc(F)cc4)C3)ccc2c1	cell-free assay	competition with immobilised ligand	1 µM	100%
COc1cnc(Nc2cccc(S(N)(=O)=O)c2)nc1N1CCN(c2ccccc2)CC1	binding	competition with immobilised ligand	1 µM	100%
COc1cc(-c2cn(C3CCc4c(F)cccc4N(CC(F)(F)F)C3=O)nn2)ccc1-n1cnc(C)c1 (stereo not shown)	cell-free assay	competition with immobilised ligand	1 µM	100%
COc1ncc2cc3ccccc3nc2c1C#N	cell-free assay	competition with immobilised ligand	5 µM	65%
